# Active and inactive are the calls of the source.
# Assays:
# [1] = Intrinsic clearance in mouse liver microsomes at 0.5 uM preincubated with NADPH and measured up to 30 mins by LC-MS/MS analysis; assay type: ADME, microsome
# [2] = tested on: Mycobacterium tuberculosis; assay: Antimycobacterial activity against Mycobacterium tuberculosis H37Rv ATCC 25618 after 6 days by resazurin-based assay; assay type: functional; conditions: H37Rv ATCC 25618, 144 h
# [3] = Intrinsic clearance in human liver microsomes at 0.5 uM preincubated with NADPH and measured up to 30 mins by LC-MS/MS analysis; assay type: ADME, microsome
# HepG2 [4] = assay: Cytotoxicity against human HepG2 cells assessed as effect on membrane permeability after 48 hrs by TOTO-3 iodide-staining based cell health assay; assay type: ADME; conditions: HepG2, 48 h
# physchem = conditions: buffer, pH 7.4
# HepG2 [5] = assay: Cytotoxicity against human HepG2 cells assessed as effect on mitochondrial membrane potential after 48 hrs by TMRM-staining based cell health assay; assay type: ADME; conditions: HepG2, 48 h
# HepG2 [6] = assay: cells; assay type: ADME, cell-based; conditions: Homo sapiens, HepG2, 48 h
# [7] = tested on: Mycobacterium tuberculosis; assay: Antibacterial activity against Mycobacterium tuberculosis H37Rv infected in C57BL/6 mouse assessed as reduction in colony forming units administered orally once daily for 8 days starting following day after infection and measured at 24 hrs post last dose relative to untreated control; assay type: functional
# Summary of the method: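 Female C57BL/6 mice, 8−10 weeks old, infected intratracheally with 100 000 CFU of H37Rv. Oral dosing once daily for 8 days began 1 day post-infection. Lungs were harvested 24 h after the last dose, homogenised and plated on 7H11 with 10% OADC and 0.4% charcoal for 18 days at 37 °C. Log10 CFU was fitted to a sigmoidal dose-response curve, and ED99 was defined as a 2-log CFU drop versus untreated.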
# [8] = AUC in C57BL/6 mouse at 45 mg/kg, po via gavage by LC-MS/MS analysis; assay type: ADME, organism-based; conditions: in vivo
# [9] = Volume of distribution at steady state in C57BL/6 mouse at 4.5 mg/kg, iv by LC-MS/MS analysis; assay type: ADME, organism-based; conditions: in vivo, read-out: Vdss
# [10] = Half life in C57BL/6 mouse at 4.5 mg/kg, iv by LC-MS/MS analysis; assay type: ADME, organism-based; conditions: in vivo
# [11] = Oral bioavailability in C57BL/6 mouse at 45 mg/kg via gavage by LC-MS/MS analysis; assay type: ADME, organism-based; conditions: in vivo
# [12] = Clearance in C57BL/6 mouse at 4.5 mg/kg, iv by LC-MS/MS analysis; assay type: ADME, organism-based; conditions: in vivo
# [13] = Cmax in C57BL/6 mouse at 45 mg/kg, po via gavage by LC-MS/MS analysis; assay type: ADME, organism-based; parameters: dose 45 mg/kg, route oral; conditions: in vivo
# [14] = Volume of distribution at steady state in C57BL/6 mouse at 3.6 mg/kg, iv by LC-MS/MS analysis; assay type: ADME, organism-based; conditions: in vivo, read-out: Vdss
# Summary of the method: (§1)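 Female C57BL/6 mice (18−20 g), single intravenous dose in 5% DMSO/20% Encapsin. Tail-vein whole blood (25 μL) was taken from each mouse (n = 5) at 5, 15 and 30 min and 1, 2, 4 and 8 h postdose, and compound concentration was measured in peripheral whole blood.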
# [15] = Oral bioavailability in C57BL/6 mouse at 18.7 mg/kg via gavage by LC-MS/MS analysis; assay type: ADME, organism-based; conditions: in vivo
# [16] = Clearance in C57BL/6 mouse at 3.6 mg/kg, iv by LC-MS/MS analysis; assay type: ADME, organism-based; conditions: in vivo; summary of the method: as §1
# [17] = Half life in C57BL/6 mouse at 3.6 mg/kg, iv by LC-MS/MS analysis; assay type: ADME, organism-based; conditions: in vivo; summary of the method: as §1
# [18] = AUC in C57BL/6 mouse at 18.7 mg/kg, po via gavage by LC-MS/MS analysis; assay type: ADME, organism-based; conditions: in vivo
# [19] = Cmax in C57BL/6 mouse at 18.7 mg/kg, po via gavage by LC-MS/MS analysis; assay type: ADME, organism-based; parameters: dose 18.7 mg/kg, route oral; conditions: in vivo
SMILES,CLH [1],MIC90 [2],CLH [3],also measured
CC(C)(C)c1ccc(CN2CCC3(CC2)OCCc2sccc23)cc1,> 30 mL/min/g,0.02 µM,9.9 mL/min/g,
FC(F)(F)Oc1ccc(Oc2ccc(CN3CCC4(CC3)OCCO4)cc2)cc1,,> 5 µM,,IC50 (HepG2 [4]): 49.8 µM; solubility kinetic at 1 h (physchem): 52 µM; IC50 (HepG2 [5]): 53.8 µM; IC50 (HepG2 [6]): 46.9 µM
FS(F)(F)(F)(F)c1ccc(CN2CCC3(CC2)OCCc2sccc23)cc1,18.2 mL/min/g,0.14 µM,3 mL/min/g,
Cc1cccc(CN2CCC3(CC2)OCCc2sccc23)c1,> 30 mL/min/g,0.63 µM,5.2 mL/min/g,
Cc1cc(CN2CCC3(CC2)OCCc2sccc23)c(C)n1-c1ccc(F)cc1,,3 µM,,
c1ccc(CN2CCC3(CC2)OCCc2sccc23)cc1,,> 5 µM,,
FC(F)(F)Oc1ccc(Oc2ccc(CN3CCC4(CCCO4)CC3)cc2)cc1,0.6 mL/min/g,1.3 µM,1.5 mL/min/g,IC50 (HepG2 [4]): 133 µM; IC50 (HepG2 [5]): 141 µM; IC50 (HepG2 [6]): 96.9 µM
FC(F)(F)Oc1ccc(Oc2ccc(CN3CCC4(CC3)OCCCO4)cc2)cc1,< 0.5 mL/min/g,0.65 µM,< 0.5 mL/min/g,IC50 (HepG2 [4]): 25.7 µM; solubility kinetic at 1 h (physchem): 53 µM; IC50 (HepG2 [5]): 28.8 µM; IC50 (HepG2 [6]): 26.3 µM
O=C1OCCC12CCN(Cc1ccc(Oc3ccc(OC(F)(F)F)cc3)cc1)CC2,,> 5 µM,,IC50 (HepG2 [4]): 75.9 µM; solubility kinetic at 1 h (physchem): 121 µM; IC50 (HepG2 [5]): > 200 µM; IC50 (HepG2 [6]): 74.1 µM
Cc1ccc(CN2CCC3(CC2)OCCc2sccc23)[nH]1,28.7 mL/min/g,> 5 µM,4.1 mL/min/g,
c1cc2c(s1)CCOC21CCN(Cc2ccc3c(c2)CCCO3)CC1,> 30 mL/min/g,0.23 µM,2.9 mL/min/g,
NNC(=O)c1ccncc1,,,,Activity [7]: Active
Cc1cc(CN2CCC3(CC2)OCCc2sccc23)c(C)n1-c1ccccc1,,3 µM,,
Cc1ccc(CN2CCC3(CC2)OCCc2sccc23)cc1C,> 30 mL/min/g,0.08 µM,18.9 mL/min/g,
CN1C(=O)C=CCC12CCN(Cc1ccc(Oc3ccc(OC(F)(F)F)cc3)cc1)CC2,,> 5 µM,,IC50 (HepG2 [4]): 29.2 µM; solubility kinetic at 1 h (physchem): 87 µM; IC50 (HepG2 [5]): 36.3 µM; IC50 (HepG2 [6]): 39.4 µM
CN1CCCC2(CCN(Cc3ccc(Oc4ccc(OC(F)(F)F)cc4)cc3)CC2)C1,,2.5 µM,,IC50 (HepG2 [4]): 8 µM; solubility kinetic at 1 h (physchem): 205 µM; IC50 (HepG2 [5]): 12.2 µM; IC50 (HepG2 [6]): 6.9 µM
O=C(Nc1ccc2c(c1)OCCO2)N1CCC2(CC1)OCCc1sccc12,,> 10 µM,,
c1cc2c(s1)CCOC21CCN(Cc2cnc3c(c2)OCCO3)CC1,,> 5 µM,,
Clc1ccc2c(CN3CCC4(CC3)OCCc3sccc34)c[nH]c2c1,10.3 mL/min/g,0.31 µM,1.3 mL/min/g,
Cc1ccc(CN2CCC3(CC2)OCCc2sccc23)cc1,> 30 mL/min/g,0.2 µM,22.5 mL/min/g,
CC(C)(C)c1ccc(CN2CCC3(CCOCC3)CC2)cc1,2.25 mL/min/g,5 µM,0.95 mL/min/g,IC50 (HepG2 [4]): > 200 µM; solubility kinetic at 1 h (physchem): ≥ 399 µM; IC50 (HepG2 [5]): > 200 µM; IC50 (HepG2 [6]): > 200 µM
c1ccc2oc(CN3CCC4(CC3)OCCc3ccsc34)cc2c1,,> 100 µM,,
Cc1ccccc1CN1CCC2(CC1)OCCc1sccc12,,> 5 µM,,
CC(C)(C)c1ccc(CN2CCC3(CCCOC3)CC2)cc1,48 mL/min/g,0.63 µM,7.3 mL/min/g,IC50 (HepG2 [4]): > 200 µM; solubility kinetic at 1 h (physchem): 363 µM; IC50 (HepG2 [5]): > 200 µM; IC50 (HepG2 [6]): > 200 µM
FC(F)(F)Oc1ccc(Oc2ccc(CN3CCC4(CCNC4)CC3)cc2)cc1,,> 5 µM,,IC50 (HepG2 [4]): 5.7 µM; solubility kinetic at 1 h (physchem): 117 µM; IC50 (HepG2 [5]): 6.6 µM; IC50 (HepG2 [6]): 4.9 µM

SMILES,CLH [1],MIC90 [2],CLH [3],also measured
Cc1cc(CN2CCC3(CC2)OCCc2sccc23)c(C)n1-c1ccccn1,,14 µM,,
O=S(=O)(c1ccc2c(c1)OCCO2)N1CCC2(CC1)OCCc1sccc12,,> 10 µM,,
c1cc2c(s1)CCOC2CCNCc1ccc2c(c1)OCCO2 (stereo not given),,> 5 µM,,
Brc1ccc(Nc2ccc(CN3CCC4(CC3)OCCc3sccc34)cc2)cc1,0.9 mL/min/g,0.2 µM,1.5 mL/min/g,AUC [8]: 17900 ng·h/mL; Vd [9]: 12 L/kg; half-life [10]: 7.3 h; bioavailability [11]: 84.6%; clearance [12]: 19.8 mL/min/kg; Cmax [13]: 1020 ng/mL
c1ccc2c(c1)CCOC21CCN(Cc2ccc3c(c2)OCCO3)CC1,,0.94 µM,,
FC(F)(F)Oc1ccc(Oc2ccc(CN3CCC4(CCCCO4)CC3)cc2)cc1,1.2 mL/min/g,0.31 µM,1.7 mL/min/g,IC50 (HepG2 [4]): 43.7 µM; solubility kinetic at 1 h (physchem): < 1 µM; IC50 (HepG2 [5]): 46.3 µM; IC50 (HepG2 [6]): 38.7 µM
c1cc2c(s1)CCOC21CCN(Cc2ccc3c(c2)OCCO3)C1 (stereo not given),,> 5 µM,,
CC(C)(C)c1ccc(CN2CCC3(CC2)OCCCO3)cc1,13.5 mL/min/g,2.5 µM,1.4 mL/min/g,IC50 (HepG2 [4]): > 200 µM; solubility kinetic at 1 h (physchem): 374 µM; IC50 (HepG2 [5]): > 200 µM; IC50 (HepG2 [6]): > 200 µM
CC1(CCNCc2ccc3c(c2)OCCO3)OCCc2sccc21 (stereo not given),,> 5 µM,,
c1ccc2c(CN3CCC4(CC3)OCCc3sccc34)c[nH]c2c1,7 mL/min/g,0.94 µM,3.1 mL/min/g,
FC(F)(F)Oc1ccc(Oc2ccc(CN3CCCCC3)cc2)cc1,,> 5 µM,,IC50 (HepG2 [4]): 46.3 µM; solubility kinetic at 1 h (physchem): 156 µM; IC50 (HepG2 [5]): 49.5 µM; IC50 (HepG2 [6]): 44.2 µM
c1ccc2c3c([nH]c2c1)C1(CCN(Cc2ccc4c(c2)OCCO4)CC1)OCC3,,93 µM,,
c1cc2c(s1)CCOC21CCNCC1,,> 5 µM,,
CC(c1ccc(C(F)(F)F)cc1)N1CCC2(CC1)OCCc1sccc12 (stereo not given),18.1 mL/min/g,0.63 µM,4.6 mL/min/g,
COc1ccc2c(c1)CCOC21CCN(Cc2ccc3c(c2)OCCO3)CC1,,> 10 µM,,
c1cc2c(s1)CCOC21CCN(Cc2ccc3c(c2)CCCC3)CC1,> 30 mL/min/g,0.02 µM,22.6 mL/min/g,
FC(F)(F)Oc1ccc(Oc2ccc(CN3CCC4(CCCCC4)CC3)cc2)cc1,2.8 mL/min/g,0.1 µM,0.5 mL/min/g,IC50 (HepG2 [4]): 28.3 µM; solubility kinetic at 1 h (physchem): < 1 µM; IC50 (HepG2 [5]): 21.8 µM; IC50 (HepG2 [6]): 25.9 µM
c1ccc2oc(CN3CCC4(CC3)OCCc3sccc34)cc2c1,,2.7 µM,,
COc1ccc(-n2c(C)cc(CN3CCC4(CC3)OCCc3sccc34)c2C)cc1,,3 µM,,
CC(C)(C)c1ccc(CN2CCC3(CC2)OCCCCO3)cc1,27 mL/min/g,5 µM,4.1 mL/min/g,IC50 (HepG2 [4]): > 200 µM; solubility kinetic at 1 h (physchem): 194 µM; IC50 (HepG2 [5]): 170 µM; IC50 (HepG2 [6]): 166 µM
Cc1cc(CN2CCC3(CC2)OCCc2sccc23)c(C)n1-c1cccnc1,,14 µM,,
O=C(c1ccc2c(c1)OCCO2)N1CCC2(CC1)OCCc1sccc12,,> 80 µM,,
c1ccc(Oc2ccc(CN3CCC4(CC3)OCCc3sccc34)cc2)cc1,28.8 mL/min/g,0.05 µM,12 mL/min/g,Vd [14]: 19.4 L/kg; bioavailability [15]: 1.5%; clearance [16]: 67.7 mL/min/kg; half-life [17]: 3.9 h; AUC [18]: 100 ng·h/mL; Cmax [19]: 50 ng/mL
Cn1cc(CN2CCC3(CC2)OCCc2sccc23)c2ccccc21,> 30 mL/min/g,0.63 µM,4.5 mL/min/g,

# Source: ChEMBL document CHEMBL4257587 (J Med Chem, 2018)
